According to ChEMBL document CHEMBL1121813, “Dihydrochalcone sweeteners. A study of the atypical temporal phenomena” (1981):

Key:
Type in all cases: functional
Homo sapiens [1] = species: Homo sapiens; assay: Number of taste judgments per compound
Homo sapiens [2] = species: Homo sapiens; assay: Bitter character at a concentration of 1000 ppm (mean value)
Method in brief: (§1)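 Trained human panel tasted aqueous solutions. Each judge reported whether there was an aftertaste and its character (sweet, bitter or bitter-sweet). The value is the percentage of judgments reporting a bitter aftertaste.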

Homo sapiens [3] = species: Homo sapiens; assay: Intensity calculated on a weight basis relative to an 85500 ppm sucrose solution at a concentration of 1000 ppm (mean value)
Method in brief: (§2)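 Trained human panel tasted aqueous solutions of purity-checked (≥95 weight percent) compounds cleared for mutagenicity and mouse oral toxicity. Weight-basis intensity I_w = perceived intensity × (85500 ppm sucrose / compound concentration in ppm). The mean is reported with 2S_m limits; data deviating excessively at 95% confidence were rejected by the t-value method.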

Homo sapiens [4] = species: Homo sapiens; assay: Other taste character at a concentration of 1000 ppm (mean value)
Method in brief: (§3)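 Trained human panel tasted aqueous solutions of each compound. Aftertaste is scored as the percentage of judgments reporting one, with its character coded sweet (s), bitter (b) or bitter-sweet (bs).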

Homo sapiens [5] = species: Homo sapiens; assay: Sweet character at a concentration of 1000 ppm (mean value)
Homo sapiens [6] = species: Homo sapiens; assay: Experimentally determined perceived intensity of compound at a concentration of 1000 ppm (mean value)
Method in brief: (§4)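 Trained human sensory panel of judges tasted aqueous solutions of the compound. Samples had to be ≥95 weight % pure (HPLC, proton titration, Karl Fischer), non-mutagenic in five Salmonella typhimurium strains with and without microsomal activation, and non-toxic in a single-oral-dose mouse test. Perceived intensity (Ip) was read from time–intensity curves at 4- or 6-s intervals and averaged. Outliers at the 95% level were rejected by t-value. Values reported as mean (2Sm).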

Homo sapiens [7] = species: Homo sapiens; assay: Sweet / Bitter character at a concentration of 1000 ppm (mean value); 75/25
Homo sapiens [8] = species: Homo sapiens; assay: Salty character at a concentration of 1000 ppm (mean value)
Homo sapiens [9] = species: Homo sapiens; assay: Intensity calculated on a molar basis relative to a 0.25 M sucrose solution at a concentration of 1000 ppm (mean value)
Method in brief: (§5)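 Panel-derived mean perceived intensity (Ip) converted to a molar basis by Im = Ip × (0.25 M / Y), where Y is the compound's molar concentration. Reference is a 0.25 M sucrose solution. Reported with limits of 2Sm.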

Homo sapiens [10] = species: Homo sapiens; assay: Sour character at a concentration of 1000 ppm (mean value)
Homo sapiens [11] = species: Homo sapiens; assay: Percentage of judgments reporting an aftertaste at a concentration of 1000 ppm and character thereof
Method in brief: (§6)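 Trained judges tasted aqueous solutions of the compounds, which had to be ≥95 weight percent pure and to have passed mutagenicity and single oral dose toxicity screening. The value is the percentage of panel judgments reporting an aftertaste. Where given, its character is recorded as sweet, bitter or bitter-sweet.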

Homo sapiens [12] = species: Homo sapiens; assay: Experimentally determined perceived intensity of compound at a concentration of 2400 ppm (mean value); method in brief: as §4
Homo sapiens [13] = species: Homo sapiens; assay: Percentage of judgments reporting an aftertaste at a concentration of 2400 ppm and character thereof; method in brief: as §6
Homo sapiens [14] = species: Homo sapiens; assay: Sour character at a concentration of 250 ppm (mean value)
Method in brief: (§7)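 Trained human sensory panel (Swartz method) tasted dilute aqueous solutions of the compounds, which had to be ≥95 weight percent pure and free of mutagenicity and toxicity. Taste character is reported as the mean value with 2S_m limits. Data deviating excessively at the 95% confidence level were rejected by the t-value method.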

Homo sapiens [15] = species: Homo sapiens; assay: Salty character at a concentration of 250 ppm (mean value); method in brief: as §7
Homo sapiens [16] = species: Homo sapiens; assay: Percentage of judgments reporting an aftertaste at a concentration of 250 ppm and character thereof; method in brief: as §6
Homo sapiens [17] = species: Homo sapiens; assay: Sweet character at a concentration of 250 ppm (mean value); method in brief: as §7
Homo sapiens [18] = species: Homo sapiens; assay: Intensity calculated on a molar basis relative to a 0.25 M sucrose solution at a concentration of 250 ppm (mean value)
Method in brief: (§8)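 Trained human judges tasted aqueous solutions of the test compound; compounds were first required to be ≥95 weight percent pure and free of mutagenicity (five Salmonella typhimurium strains, ± microsomal activation) and of single oral dose mouse toxicity. Molar intensity I_m = perceived intensity × (0.25 M sucrose / compound molar concentration). The mean is reported with 2S_m limits; outliers were rejected at 95% confidence by t-value.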

Homo sapiens [19] = species: Homo sapiens; assay: Intensity calculated on a weight basis relative to an 85500 ppm sucrose solution at a concentration of 250 ppm (mean value); method in brief: as §2
Homo sapiens [20] = species: Homo sapiens; assay: Other taste character at a concentration of 250 ppm (mean value); method in brief: as §7
Homo sapiens [21] = species: Homo sapiens; assay: Bitter character at a concentration of 250 ppm (mean value); method in brief: as §1
Homo sapiens [22] = species: Homo sapiens; assay: Sweet / Bitter character at a concentration of 250 ppm (mean value); 92/8
Homo sapiens [23] = species: Homo sapiens; assay: Experimentally determined perceived intensity of compound at a concentration of 250 ppm (mean value); method in brief: as §4
Homo sapiens [24] = species: Homo sapiens; assay: Other taste character at a concentration of 1013 ppm (mean value); method in brief: as §3
Homo sapiens [25] = species: Homo sapiens; assay: Intensity calculated on a molar basis relative to a 0.25 M sucrose solution at a concentration of 1013 ppm (mean value); method in brief: as §8
Homo sapiens [26] = species: Homo sapiens; assay: Experimentally determined perceived intensity of compound at a concentration of 1013 ppm (mean value); method in brief: as §4
Homo sapiens [27] = species: Homo sapiens; assay: Bitter character at a concentration of 1013 ppm (mean value); method in brief: as §1
Homo sapiens [28] = species: Homo sapiens; assay: Sour character at a concentration of 1013 ppm (mean value)
Homo sapiens [29] = species: Homo sapiens; assay: Intensity calculated on a weight basis relative to an 85500 ppm sucrose solution at a concentration of 1013 ppm (mean value); method in brief: as §2
Homo sapiens [30] = species: Homo sapiens; assay: Percentage of judgments reporting an aftertaste at a concentration of 1013 ppm and character thereof; method in brief: as §6
Homo sapiens [31] = species: Homo sapiens; assay: Sweet / Bitter character at a concentration of 1013 ppm (mean value); 28/72
Homo sapiens [32] = species: Homo sapiens; assay: Sweet character at a concentration of 1013 ppm (mean value)
Homo sapiens [33] = species: Homo sapiens; assay: Salty character at a concentration of 1013 ppm (mean value)
Homo sapiens [34] = species: Homo sapiens; assay: Sour character at a concentration of 1001 ppm (mean value)
Homo sapiens [35] = species: Homo sapiens; assay: Intensity calculated on a molar basis relative to a 0.25 M sucrose solution at a concentration of 1001 ppm (mean value); method in brief: as §5
Homo sapiens [36] = species: Homo sapiens; assay: Experimentally determined perceived intensity of compound at a concentration of 1001 ppm (mean value); method in brief: as §4
Homo sapiens [37] = species: Homo sapiens; assay: Sweet character at a concentration of 1001 ppm (mean value)
Homo sapiens [38] = species: Homo sapiens; assay: Percentage of judgments reporting an aftertaste at a concentration of 1001 ppm and character thereof; Sweet; method in brief: as §6
Homo sapiens [39] = species: Homo sapiens; assay: Sweet / Bitter character at a concentration of 1001 ppm (mean value)
Homo sapiens [40] = species: Homo sapiens; assay: Intensity calculated on a weight basis relative to an 85500 ppm sucrose solution at a concentration of 1001 ppm (mean value); method in brief: as §2
Homo sapiens [41] = species: Homo sapiens; assay: Other taste character at a concentration of 1001 ppm (mean value); method in brief: as §3
Homo sapiens [42] = species: Homo sapiens; assay: Bitter character at a concentration of 1001 ppm (mean value); method in brief: as §1
Homo sapiens [43] = species: Homo sapiens; assay: Salty character at a concentration of 1001 ppm (mean value)
Homo sapiens [44] = species: Homo sapiens; assay: Sweet / Bitter character at a concentration of 250 ppm (mean value); 0/100

With `COc1ccc(CCC(=O)c2c(O)cc(OCCN)cc2O)cc1O` the Judgments (Homo sapiens [1]) was 1, the Taste character (Homo sapiens [2]) was 25 and the IW (Homo sapiens [3]) was 86. For the same compound, the Taste character (Homo sapiens [4]) was 0, the Taste character (Homo sapiens [5]) was 75 and the IP (Homo sapiens [6]) was 1. The Taste character (Homo sapiens [7]) was 75, the Taste character (Homo sapiens [8]) was 0 and the IM (Homo sapiens [9]) was 87. It also gave a Taste character (Homo sapiens [10]) of 0 and a Judgments (Homo sapiens [11]) of 100.
In the case of `COc1ccc(CCC(=O)c2c(O)cc(OC(CCC(=O)[O-])C(=O)[O-])cc2O)cc1O.[Na+].[Na+]` (stereo not drawn), the Judgments (Homo sapiens [1]) was 1, the IP (Homo sapiens [12]) was 0 and the Judgments (Homo sapiens [13]) was 0.
For `COc1ccc(CCC(=O)c2c(O)cc(OCCC(O)C(=O)[O-])cc2O)cc1O.[Na+]` (stereo not drawn), the Taste character (Homo sapiens [14]) was 0, the Taste character (Homo sapiens [15]) was 0 and the Judgments (Homo sapiens [1]) was 4. For the same compound, the Judgments (Homo sapiens [16]) was 100, the Taste character (Homo sapiens [17]) was 92 and the IM (Homo sapiens [18]) was 550. It also gave an IW (Homo sapiens [19]) of 440, a Taste character (Homo sapiens [20]) of 0 and a Taste character (Homo sapiens [21]) of 8. The Taste character (Homo sapiens [22]) was 92 and the IP (Homo sapiens [23]) was 1.28.
In the case of `COc1ccc(/C=C/C(=O)c2ccc(OCCCS(=O)(=O)[O-])cc2O)cc1O.[K+]`, the Taste character (Homo sapiens [24]) was 18, the IM (Homo sapiens [25]) was 50 and the IP (Homo sapiens [26]) was 0.45. For the same compound, the Taste character (Homo sapiens [27]) was 59, the Judgments (Homo sapiens [1]) was 12 and the Taste character (Homo sapiens [28]) was 0. It also gave an IW (Homo sapiens [29]) of 38, a Judgments (Homo sapiens [30]) of 100 and a Taste character (Homo sapiens [31]) of 28. For the same compound, the Taste character (Homo sapiens [32]) was 23 and the Taste character (Homo sapiens [33]) was 0.
`COc1ccc(CCc2noc3cc(OCC(=O)[O-])cc(O)c23)cc1O.[Na+]` was tested, and the Taste character (Homo sapiens [34]) was 0, the IM (Homo sapiens [35]) was 36 and the IP (Homo sapiens [36]) was 0.38. It also gave a Judgments (Homo sapiens [1]) of 12, a Taste character (Homo sapiens [37]) of 66 and a Judgments (Homo sapiens [38]) of 100. It also gave a Taste character (Homo sapiens [39]) of 75, an IW (Homo sapiens [40]) of 32 and a Taste character (Homo sapiens [41]) of 12. It also gave a Taste character (Homo sapiens [42]) of 22 and a Taste character (Homo sapiens [43]) of 0.
`O=C(O)CCc1ccc(O)c(O)c1` [DIHYDROCAFFEIC ACID] showed a Taste character (Homo sapiens [14]) of 76, a Taste character (Homo sapiens [44]) of 0 and a Taste character (Homo sapiens [15]) of 0. For the same compound, the Judgments (Homo sapiens [1]) was 8, the Judgments (Homo sapiens [16]) was 50 and the Taste character (Homo sapiens [17]) was 0. The IM (Homo sapiens [18]) was 130, the IW (Homo sapiens [19]) was 250 and the Taste character (Homo sapiens [20]) was 9. It also gave a Taste character (Homo sapiens [21]) of 15 and an IP (Homo sapiens [23]) of 0.73.
